Results on 3 substances are retold here after PMC3003407 (The Journal of Biological Chemistry, 2010).

The target in assay [1] is human plasma fibronectin (human). Nature of the assay: ELISA. A general note: An ELISA detects its analyte on a solid surface through an enzyme-linked reagent.
In assay [2] the target is recombinant human N-terminal 70-kDa fibrin- and gelatin-binding fragment of fibronectin (N-9FNI, residues 32-608) (human) (UniProt P02751). Nature of the assay: ITC. A general note: ITC needs no label: the signal is the heat of the interaction.
Assay [3] deals with FN (Homo sapiens, UniProt P02751). Nature of the assay: Competition of 0.3 nM b-FUD binding to adsorbed FN. The settings on record: 1000 nM competitor. In outline:
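Wells coated overnight at 4 °C with 10 μg/ml (40 nM) FN, then blocked with 5% BSA in TBST. 0.3 nM biotinylated FUD was added together with competitor in TBST plus 0.1% BSA for 2 h. Detection used alkaline phosphatase–streptavidin (1:20,000, 1 h), 4-nitrophenyl phosphate (1 mg/ml, TBS pH 9.0) and A405. Triplicates, background-subtracted, expressed relative to b-FUD alone.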

In turn, “FUD i29/30 (single alanine inserted between Ile-29 and Asp-30) (domain or fragment)” had a percent competition at 10 μM in assay [1] of 20%. As to “functional upstream domain (FUD) of Streptococcus pyogenes F1 adhesin, recombinant, 56 residues with tails (domain or fragment)”, the Kd in assay [2] turned out to be 5.2 nM. For “N-^5FNI: Recombinant FN fibrin-binding fragment, residues 32–290”, the “competition with b-FUD for binding to FN” value in assay [3] is listed as “minor degree”.

What is called Kd is the concentration at which binding is half-saturated.
